Experimental data from ChEMBL document CHEMBL5678799 (Biochem J, 2009).
The source made the active and inactive calls. The rule behind the calls is not given here.

Tests used:
[1] = target: Serine/threonine-protein kinase Nek6 (Homo sapiens) (UniProt Q9HC98); assay: Inhibition of recombinant human His6-tagged NEK6 (8 to 313 residues) expressed in baculovirus infected Sf21 cells assessed as remaining activity at 10 uM using FLAKSFGSPNRAYKK as substrate incubated for 30 mins in presence of [gamma-33P]ATP by filter binding method relative to control
Chain of Serine/threonine-protein kinase Nek6 (Homo sapiens) (Q9HC98 whole entry, the tested form may be a part): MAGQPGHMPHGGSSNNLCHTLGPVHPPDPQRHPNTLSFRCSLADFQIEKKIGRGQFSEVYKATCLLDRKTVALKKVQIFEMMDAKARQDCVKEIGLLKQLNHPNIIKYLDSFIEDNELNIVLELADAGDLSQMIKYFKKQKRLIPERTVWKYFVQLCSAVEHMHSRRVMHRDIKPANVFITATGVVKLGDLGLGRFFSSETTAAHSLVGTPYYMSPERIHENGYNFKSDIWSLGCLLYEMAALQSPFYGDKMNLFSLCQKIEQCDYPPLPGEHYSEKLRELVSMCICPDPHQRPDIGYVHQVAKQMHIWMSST
Procedure, shortened: (§1)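 Run robotically for 30 min at 21 °C under linear conditions. Compound at 1 or 10 µM. Percentage activity remaining versus control without compound, triplicate mean ± S.D.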

[2] = target: Tyrosine-protein kinase CSK (Homo sapiens) (UniProt P41240); assay: Inhibition of recombinant human N-terminal GST-tagged CSK (1 to 450 residues) expressed in Escherichia coli assessed as remaining activity at 1 uM Cdc2 peptide as substrate incubated for 30 mins in presence of [gamma-33P]ATP by filter binding method relative to control
Chain of Tyrosine-protein kinase CSK (Homo sapiens) (P41240 2-450 limits assumed): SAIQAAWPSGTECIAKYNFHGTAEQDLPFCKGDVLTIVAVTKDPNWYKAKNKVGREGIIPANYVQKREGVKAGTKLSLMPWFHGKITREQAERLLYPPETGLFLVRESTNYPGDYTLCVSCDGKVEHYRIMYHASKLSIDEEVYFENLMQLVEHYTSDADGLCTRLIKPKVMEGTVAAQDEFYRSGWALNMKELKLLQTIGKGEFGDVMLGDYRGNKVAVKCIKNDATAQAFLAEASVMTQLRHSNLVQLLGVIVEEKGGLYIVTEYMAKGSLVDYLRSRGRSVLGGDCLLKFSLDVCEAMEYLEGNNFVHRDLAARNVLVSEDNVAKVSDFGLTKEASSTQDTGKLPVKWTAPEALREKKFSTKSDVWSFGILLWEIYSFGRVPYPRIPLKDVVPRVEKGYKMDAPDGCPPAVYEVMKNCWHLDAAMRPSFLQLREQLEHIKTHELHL
Procedure, shortened: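 Incubations ran robotically for 30 min at room temperature (21 °C) under linear conditions. Results are percent activity remaining versus controls without compound, as the mean of triplicates ± S.D.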

[3] = target: Serine/threonine-protein kinase mTOR (Mus musculus) (UniProt Q9JLN9); assay: Inhibition of mTOR in MEF cells assessed as reduction in 4E-BP1 phosphorylation at S65 residues at 1 uM incubated for 30 mins by immunoblot analysis; type: cell-based
Procedure, shortened: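 HEK-293 cells or MEFs cultured in 10% serum and treated 30 min with inhibitor. Lysed in Tris lysis buffer. Lysates immunoblotted for 4E-BP1 phosphorylated at Thr37/Thr46 and Ser65, with mobility shift noted. Three experiments.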

[4] = target: Mitogen-activated protein kinase 9 (Homo sapiens) (UniProt P45984); assay: Inhibition of recombinant human N-terminal His6-tagged JNK2alpha2 (1 to 424 residues) expressed in baculovirus infected Sf21 cells assessed as remaining activity at 10 uM using ATF2 as substrate incubated for 30 mins in presence of [gamma-33P]ATP by filter binding method relative to control
Chain of Mitogen-activated protein kinase 9 (Homo sapiens) (P45984 whole entry, looked up, the tested form may be a part): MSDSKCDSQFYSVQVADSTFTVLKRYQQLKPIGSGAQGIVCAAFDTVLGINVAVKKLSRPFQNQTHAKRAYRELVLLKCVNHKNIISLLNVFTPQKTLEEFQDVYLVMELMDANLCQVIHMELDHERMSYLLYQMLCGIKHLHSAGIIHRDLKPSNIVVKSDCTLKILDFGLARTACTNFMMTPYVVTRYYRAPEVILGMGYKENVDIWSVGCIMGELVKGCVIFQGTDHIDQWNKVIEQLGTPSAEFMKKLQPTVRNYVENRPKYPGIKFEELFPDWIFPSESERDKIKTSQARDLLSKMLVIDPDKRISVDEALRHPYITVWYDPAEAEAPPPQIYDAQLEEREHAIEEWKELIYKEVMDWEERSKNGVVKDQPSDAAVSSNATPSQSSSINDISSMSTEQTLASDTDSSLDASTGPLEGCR

[5] = target: Ephrin type-A receptor 2 (Homo sapiens) (UniProt P29317); assay: Inhibition of recombinant human N-terminal GST-tagged EPHA2 (591 to 976 residues) expressed in Escherichia coli assessed as remaining activity at 1 uM using Poly (Glu,Tyr) as substrate incubated for 30 mins in presence of [gamma-33P]ATP by filter binding method relative to control; procedure, shortened: as §1
Chain of Ephrin type-A receptor 2 (Homo sapiens) (P29317 whole entry, the tested form may be a part): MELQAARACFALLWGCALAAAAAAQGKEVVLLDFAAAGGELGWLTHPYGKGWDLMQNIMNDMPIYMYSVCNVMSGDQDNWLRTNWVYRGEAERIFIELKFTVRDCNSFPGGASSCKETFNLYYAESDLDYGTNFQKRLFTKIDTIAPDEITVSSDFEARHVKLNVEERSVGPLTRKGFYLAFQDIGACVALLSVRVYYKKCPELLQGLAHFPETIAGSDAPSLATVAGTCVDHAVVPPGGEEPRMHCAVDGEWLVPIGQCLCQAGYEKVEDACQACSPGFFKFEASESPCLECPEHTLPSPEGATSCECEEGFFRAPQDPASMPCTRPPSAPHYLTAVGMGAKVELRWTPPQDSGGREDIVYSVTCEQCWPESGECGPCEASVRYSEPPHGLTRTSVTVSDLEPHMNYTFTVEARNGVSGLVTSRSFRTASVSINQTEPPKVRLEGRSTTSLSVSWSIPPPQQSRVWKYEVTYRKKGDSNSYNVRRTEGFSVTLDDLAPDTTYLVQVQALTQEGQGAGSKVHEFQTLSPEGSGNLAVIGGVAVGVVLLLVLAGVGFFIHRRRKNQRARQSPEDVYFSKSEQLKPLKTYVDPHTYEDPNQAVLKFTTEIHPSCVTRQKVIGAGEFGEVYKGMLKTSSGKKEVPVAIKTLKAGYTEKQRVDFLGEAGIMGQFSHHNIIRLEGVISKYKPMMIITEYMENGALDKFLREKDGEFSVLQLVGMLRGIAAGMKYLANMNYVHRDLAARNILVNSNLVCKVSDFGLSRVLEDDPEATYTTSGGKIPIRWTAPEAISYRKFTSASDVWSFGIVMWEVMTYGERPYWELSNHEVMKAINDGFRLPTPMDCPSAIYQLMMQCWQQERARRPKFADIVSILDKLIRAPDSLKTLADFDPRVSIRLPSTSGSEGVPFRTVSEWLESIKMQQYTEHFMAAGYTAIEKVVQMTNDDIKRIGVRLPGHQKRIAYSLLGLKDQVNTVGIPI

mTORC1 (Homo sapiens) [6] = target: T1, mTORC1 (Homo sapiens) (UniProt P42345+Q8N122+Q9BVC4); conditions: HEK293, dose 100-300 nM, time 30.0 min
T1 sequence (Q8N122 whole entry, looked up, other chains not shown): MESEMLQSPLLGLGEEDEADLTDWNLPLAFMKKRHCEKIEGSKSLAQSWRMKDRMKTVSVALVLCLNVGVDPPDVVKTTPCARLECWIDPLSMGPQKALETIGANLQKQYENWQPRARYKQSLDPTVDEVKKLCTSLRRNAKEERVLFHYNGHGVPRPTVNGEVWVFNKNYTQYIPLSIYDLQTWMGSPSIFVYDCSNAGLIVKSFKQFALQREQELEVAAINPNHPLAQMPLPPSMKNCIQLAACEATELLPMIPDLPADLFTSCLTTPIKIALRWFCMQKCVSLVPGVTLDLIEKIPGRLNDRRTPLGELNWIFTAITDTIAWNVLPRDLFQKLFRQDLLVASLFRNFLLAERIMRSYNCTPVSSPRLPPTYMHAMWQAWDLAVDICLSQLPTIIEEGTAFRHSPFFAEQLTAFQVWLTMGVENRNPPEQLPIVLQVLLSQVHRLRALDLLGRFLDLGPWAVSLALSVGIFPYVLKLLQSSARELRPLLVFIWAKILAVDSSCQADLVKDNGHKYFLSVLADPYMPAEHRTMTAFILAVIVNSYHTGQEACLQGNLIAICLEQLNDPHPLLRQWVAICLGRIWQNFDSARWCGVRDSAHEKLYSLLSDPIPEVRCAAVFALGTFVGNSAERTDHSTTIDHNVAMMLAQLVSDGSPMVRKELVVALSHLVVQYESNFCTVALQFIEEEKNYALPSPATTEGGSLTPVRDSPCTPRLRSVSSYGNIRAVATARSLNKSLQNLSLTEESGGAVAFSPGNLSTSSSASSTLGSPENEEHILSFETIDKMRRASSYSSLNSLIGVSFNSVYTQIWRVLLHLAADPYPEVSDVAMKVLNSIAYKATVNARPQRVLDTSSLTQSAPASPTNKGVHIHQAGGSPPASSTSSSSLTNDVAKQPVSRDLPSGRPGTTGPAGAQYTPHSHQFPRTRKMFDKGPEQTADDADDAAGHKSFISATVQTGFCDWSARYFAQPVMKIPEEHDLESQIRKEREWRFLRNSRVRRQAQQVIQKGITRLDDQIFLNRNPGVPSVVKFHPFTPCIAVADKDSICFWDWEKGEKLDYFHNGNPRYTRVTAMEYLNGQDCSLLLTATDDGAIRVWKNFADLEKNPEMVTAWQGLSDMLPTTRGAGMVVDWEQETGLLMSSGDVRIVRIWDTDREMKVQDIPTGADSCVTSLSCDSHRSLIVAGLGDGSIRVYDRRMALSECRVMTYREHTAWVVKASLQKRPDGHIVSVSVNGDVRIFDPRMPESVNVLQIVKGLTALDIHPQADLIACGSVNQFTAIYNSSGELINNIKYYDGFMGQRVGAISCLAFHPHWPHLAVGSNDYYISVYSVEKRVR
T1 sequence (Q9BVC4 whole entry, looked up, other chains not shown): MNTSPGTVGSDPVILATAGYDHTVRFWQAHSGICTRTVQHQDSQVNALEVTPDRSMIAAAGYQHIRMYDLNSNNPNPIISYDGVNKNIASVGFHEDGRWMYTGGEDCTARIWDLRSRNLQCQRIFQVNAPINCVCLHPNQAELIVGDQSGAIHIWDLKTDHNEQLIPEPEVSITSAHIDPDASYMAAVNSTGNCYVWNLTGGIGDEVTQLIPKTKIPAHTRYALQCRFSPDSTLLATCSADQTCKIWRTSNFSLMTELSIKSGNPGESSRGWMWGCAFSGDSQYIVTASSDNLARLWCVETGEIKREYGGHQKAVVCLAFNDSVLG

mTORC1 (Homo sapiens) [7] = target: T1, mTORC1 (Homo sapiens); conditions: HEK293, dose 30-1000 nM, time 30.0 min
mTORC1 (Homo sapiens) [8] = target: T1, mTORC1 (Homo sapiens); conditions: HEK293, dose 30-1000 nM, time 30.0 min; remark: listed apart in the source
[9] = target: Aurora kinase B (Homo sapiens) (UniProt Q96GD4); assay: Inhibition of recombinant human N-terminal His6-tagged Aurora B (1 to 344 residues) expressed in Escherichia coli assessed as remaining activity at 10 uM using LRRLSLGLRRLSLGLRRLSLGLRRLSLG as substrate incubated for 30 mins in presence of [gamma-33P]ATP by filter binding method relative to control
Chain of Aurora kinase B (Homo sapiens) (Q96GD4 whole entry, the tested form may be a part): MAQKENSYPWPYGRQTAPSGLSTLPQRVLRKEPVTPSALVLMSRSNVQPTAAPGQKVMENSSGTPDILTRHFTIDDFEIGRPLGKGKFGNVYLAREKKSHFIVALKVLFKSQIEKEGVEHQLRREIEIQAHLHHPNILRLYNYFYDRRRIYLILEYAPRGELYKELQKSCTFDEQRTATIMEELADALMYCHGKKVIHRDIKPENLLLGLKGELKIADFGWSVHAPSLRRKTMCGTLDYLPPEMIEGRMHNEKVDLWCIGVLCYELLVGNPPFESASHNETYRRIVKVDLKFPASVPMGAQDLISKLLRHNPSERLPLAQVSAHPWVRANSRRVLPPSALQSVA

[10] = target: Mitogen-activated protein kinase 14 (Homo sapiens) (UniProt Q16539); assay: Inhibition of recombinant human N-terminal GST-tagged P38alpha (1 to 360 residues) expressed in Escherichia coli assessed as remaining activity at 1 uM using MBP as substrate incubated for 30 mins in presence of [gamma-33P]ATP by filter binding method relative to control
Procedure, shortened: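 Incubation was 30 min at room temperature (21 °C) under conditions linear with time and enzyme amount. Activity is reported as percent of control lacking compound, triplicate mean ± S.D.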

mTORC1 (Homo sapiens) [11] = target: T1, mTORC1 (Homo sapiens); conditions: HEK293, dose 30-1000 nM, time 30.0 min; remark: listed apart in the source
[12] = target: cAMP-dependent protein kinase catalytic subunit alpha (Homo sapiens) (UniProt P17612); assay: Inhibition of recombinant human N-terminal GST-tagged PKAalpha (2 to 351 residues) expressed in Escherichia coli assessed as remaining activity at 1 uM using Kemptide as substrate incubated for 30 mins in presence of [gamma-33P]ATP by filter binding method relative to control
Procedure, shortened: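 Panel assays were run for 30 min at 21 °C, within the linear range for time and enzyme. […] Results are percent activity remaining relative to compound-free control, averaged from triplicate ± S.D.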

[13] = target: Mitogen-activated protein kinase 15 (Homo sapiens) (UniProt Q8TD08); assay: Inhibition of recombinant human N-terminal His6-tagged ERK8 (2 to 544 residues) expressed in baculovirus infected Sf21 cells assessed as remaining activity at 1 uM using MBP as substrate incubated for 30 mins in presence of [gamma-33P]ATP by filter binding method relative to control
Procedure, shortened: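 Radiometric kinase panel run robotically at room temperature (21 °C) for 30 min, linear in time and enzyme. […] Activity is expressed as percent of control without compound, from triplicate determinations ± S.D.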

mTORC1 (Homo sapiens) [14] = target: T1, mTORC1 (Homo sapiens); conditions: HEK293, dose 30.0 nM, time 30.0 min
[15] = target: Mitogen-activated protein kinase 3 (Homo sapiens) (UniProt P27361); assay: Inhibition of recombinant human N-terminal GST-tagged ERK1 (2 to 379 residues) expressed in Escherichia coli assessed as remaining activity at 1 uM using MBP as substrate incubated for 30 mins in presence of [gamma-33P]ATP by filter binding method relative to control
Procedure, shortened: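 Kinase panel run robotically at 21 °C for 30 min, linear in time and enzyme. […] Compound tested at 1 or 10 µM. Activity given as percentage of incubations without compound, mean of triplicates ± S.D.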

[16] = target: Tyrosine-protein kinase SYK (Homo sapiens) (UniProt P43405); assay: Inhibition of recombinant human N-terminal His6-tagged SYK (1 to 635 residues) expressed in baculovirus infected Sf21 cells assessed as remaining activity at 1 uM using Poly (Glu,Tyr) as substrate incubated for 30 mins in presence of [gamma-33P]ATP by filter binding assay relative to control
MEF = assay: Induction of cell cycle arrest in mLST8 knockout MEF cells assessed as accumulation at G1 phase at 3 uM incubated for 1 to 3 days by propidium iodide staining based flow cytometric analysis (reference value: 22.2 +/- 0.59%); type: toxicity; conditions: mouse, time 1-3 day
[17] = target: Ribosomal protein S6 kinase alpha-1 (Homo sapiens) (UniProt Q15418); assay: Inhibition of recombinant human N-terminal His6-tagged RSK1 (1 to 735 residues) expressed in baculovirus infected Sf21 cells assessed as remaining activity at 1 uM using KKLNRTLSVA as substrate incubated for 30 mins in presence of [gamma-33P]ATP by filter binding assay relative to control
Chain of Ribosomal protein S6 kinase alpha-1 (Homo sapiens) (Q15418 whole entry, the tested form may be a part): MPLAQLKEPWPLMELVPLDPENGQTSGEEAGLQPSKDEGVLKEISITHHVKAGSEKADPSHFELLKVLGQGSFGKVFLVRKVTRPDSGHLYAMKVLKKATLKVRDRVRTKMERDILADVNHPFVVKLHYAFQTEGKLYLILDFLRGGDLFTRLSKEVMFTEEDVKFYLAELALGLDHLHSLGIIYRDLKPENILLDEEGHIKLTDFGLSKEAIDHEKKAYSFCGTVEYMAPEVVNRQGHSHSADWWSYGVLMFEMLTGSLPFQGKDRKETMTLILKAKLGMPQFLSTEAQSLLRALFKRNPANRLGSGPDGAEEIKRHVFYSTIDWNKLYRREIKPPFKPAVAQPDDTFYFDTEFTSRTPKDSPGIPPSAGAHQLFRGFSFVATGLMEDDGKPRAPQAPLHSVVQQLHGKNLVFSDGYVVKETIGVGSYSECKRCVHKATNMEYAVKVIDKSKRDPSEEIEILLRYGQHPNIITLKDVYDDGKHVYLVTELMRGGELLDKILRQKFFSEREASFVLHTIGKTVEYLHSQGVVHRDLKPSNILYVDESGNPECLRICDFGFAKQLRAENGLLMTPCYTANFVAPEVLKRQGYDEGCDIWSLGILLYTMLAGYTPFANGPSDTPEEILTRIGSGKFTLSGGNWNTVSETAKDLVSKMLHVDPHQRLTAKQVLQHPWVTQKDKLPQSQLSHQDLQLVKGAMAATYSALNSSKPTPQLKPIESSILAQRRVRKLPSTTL

## COc1ccc(-c2ccc3c(N4CCOCC4)nc(N4C[C@@H](C)O[C@@H](C)C4)nc3n2)cc1CO [Ku-0063794]
[1]
  Activity: 83%
[2]
  Activity: 90%
[3]
  inhibition: Active
[4]
  Activity: 103%
[5]
  Activity: 108%
mTORC1 (Homo sapiens) [6]
  inhibition: 100%
mTORC1 (Homo sapiens) [7]
  inhibition: Dose-Dependent Effect
mTORC1 (Homo sapiens) [8]
  inhibition: Dose-Dependent Effect
[9]
  Activity: 86%
[10]
  Activity: 101%
mTORC1 (Homo sapiens) [11]
  inhibition: Dose-Dependent Effect
[12]
  Activity: 115%
[13]
  Activity: 88%
mTORC1 (Homo sapiens) [14]
  inhibition: Active
[15]
  Activity: 102%
[16]
  Activity: 88%
MEF
  Activity: 47.3%
[17]
  Activity: 100%
